{"source": "ChEMBL document CHEMBL1255391", "about": "“Rates and mechanisms of resistance development in Mycobacterium tuberculosis to a novel diarylquinoline ATP synthase inhibitor” (2010)", "assay_type_in_all_cases": "functional", "key": {"[1]": {"tested_on": "Mycobacterium tuberculosis", "experiment": "Antimicrobial activity against multidrug-resistant Mycobacterium tuberculosis isolate 5 expressing wild type atpE and F0 operon selected after 10 times MIC drug exposure", "outline": "(§1)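 Each resistant mutant clone (one colony picked per independent fluctuation culture selected on drug agar) is suspended in PBS, sonicated and applied by 96-pin replicator. Nonselective and rifampin control plates are included. Plates are read after 4 weeks; MIC is the lowest concentration with no visible growth.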"}, "[2]": {"tested_on": "Mycobacterium tuberculosis", "experiment": "Antimicrobial activity against multidrug-resistant Mycobacterium tuberculosis isolate 2 expressing atpE Ala28Val mutant selected after 10 times MIC drug exposure", "outline": "as §1"}, "[3]": {"tested_on": "Mycobacterium tuberculosis", "experiment": "Antimicrobial activity against multidrug-resistant Mycobacterium tuberculosis isolate 2 expressing atpE Glu61Asp mutant selected after 10 times MIC drug exposure", "outline": "as §1"}, "[4]": {"tested_on": "Mycobacterium tuberculosis", "experiment": "Antimicrobial activity against multidrug-resistant Mycobacterium tuberculosis isolate 3 expressing wild type atpE and ATP synthase selected after 10 times MIC drug exposure", "outline": "as §1"}, "[5]": {"tested_on": "Mycobacterium tuberculosis", "experiment": "Antimicrobial activity against multidrug-resistant Mycobacterium tuberculosis isolate 3 expressing wild type atpE and F0 operon selected after 30 times MIC drug exposure", "outline": "as §1"}, "[6]": {"tested_on": "Mycobacterium tuberculosis", "experiment": "Antimicrobial activity against multidrug-resistant Mycobacterium tuberculosis isolate 1 expressing atpE Glu63Asp mutant selected after 30 times MIC drug exposure", "outline": "as §1"}, "[7]": {"tested_on": "Mycobacterium tuberculosis", "experiment": "Antimicrobial activity against drug-susceptible Mycobacterium tuberculosis isolate 4 expressing wild type atpE Asp28Pro mutant selected after 10 times MIC drug exposure", "outline": "as §1"}, "[8]": {"tested_on": "Mycobacterium tuberculosis", "experiment": "Antimicrobial activity against multidrug-resistant Mycobacterium tuberculosis isolate 5 expressing wild type atpE Ala63Pro mutant selected after 10 times MIC drug exposure", "outline": "as §1"}, "[9]": {"tested_on": "Mycobacterium tuberculosis", "experiment": "Antimicrobial activity against multidrug-resistant Mycobacterium tuberculosis isolate 3 expressing wild type atpE and F0 operon selected after 10 times MIC drug exposure", "outline": "as §1"}, "[10]": {"tested_on": "Mycobacterium tuberculosis", "experiment": "Antimicrobial activity against multidrug-resistant Mycobacterium tuberculosis isolate 1 expressing wild type atpE selected after 10 times MIC drug exposure", "outline": "as §1"}, "[11]": {"tested_on": "Mycobacterium tuberculosis", "experiment": "Antimicrobial activity against multidrug-resistant Mycobacterium tuberculosis H37Rv"}, "[12]": {"tested_on": "Mycobacterium tuberculosis", "experiment": "Antimicrobial activity against multidrug-resistant Mycobacterium tuberculosis isolate 2 expressing wild type atpE selected after 10 times MIC drug exposure", "outline": "as §1"}, "[13]": {"tested_on": "Mycobacterium tuberculosis", "experiment": "Antimicrobial activity against drug-susceptible Mycobacterium tuberculosis isolate 4 expressing wild type atpE Glu61Asp mutant selected after 10 times MIC drug exposure", "outline": "as §1"}, "[14]": {"tested_on": "Mycobacterium tuberculosis", "experiment": "Antimicrobial activity against multidrug-resistant Mycobacterium tuberculosis isolate 3 expressing wild type atpE selected after 30 times MIC drug exposure", "outline": "as §1"}, "[15]": {"tested_on": "Mycobacterium tuberculosis", "experiment": "Antimicrobial activity against multidrug-resistant Mycobacterium tuberculosis isolate 3 expressing wild type atpE selected after 10 times MIC drug exposure", "outline": "as §1"}, "[16]": {"tested_on": "Mycobacterium tuberculosis", "experiment": "Antimicrobial activity against drug-susceptible Mycobacterium tuberculosis isolate 6 expressing wild type atpE Ala63Pro mutant selected after 30 times MIC drug exposure", "outline": "as §1"}, "[17]": {"tested_on": "Mycobacterium tuberculosis", "experiment": "Antimicrobial activity against drug-susceptible Mycobacterium tuberculosis H37Rv expressing wild type atpE Ala63Pro mutant selected after 30 times MIC drug exposure", "outline": "as §1"}, "[18]": {"tested_on": "Mycobacterium tuberculosis", "experiment": "Antimicrobial activity against multidrug-resistant Mycobacterium tuberculosis isolate 1 expressing atpE Glu61Asp mutant selected after 10 times MIC drug exposure", "outline": "as §1"}, "[19]": {"tested_on": "Mycobacterium tuberculosis", "experiment": "Antimicrobial activity against drug-susceptible Mycobacterium tuberculosis isolate 6 expressing wild type atpE Glu61Asp mutant selected after 30 times MIC drug exposure", "outline": "as §1"}, "[20]": {"tested_on": "Mycobacterium tuberculosis", "experiment": "Antimicrobial activity against multidrug-resistant Mycobacterium tuberculosis isolate 5 expressing wild type atpE selected after 10 times MIC drug exposure", "outline": "as §1"}, "[21]": {"tested_on": "Mycobacterium tuberculosis", "experiment": "Antimicrobial activity against multidrug-resistant Mycobacterium tuberculosis isolate 5 expressing wild type atpE Ile66Met mutant selected after 30 times MIC drug exposure", "outline": "as §1"}, "[22]": {"tested_on": "Mycobacterium tuberculosis", "experiment": "Antimicrobial activity against drug-susceptible Mycobacterium tuberculosis isolate 4 expressing wild type atpE Glu61Asp mutant selected after 30 times MIC drug exposure", "outline": "as §1"}}, "data": [{"smiles": "COc1nc2ccc(Br)cc2cc1[C@@H](c1ccccc1)[C@@](O)(CCN(C)C)c1cccc2ccccc12", "note": "[BEDAQUILINE]", "values": [{"measurement": "MIC", "setting": "[1]", "value": 0.48, "unit": "µg/mL"}, {"measurement": "MIC", "setting": "[2]", "value": 0.48, "unit": "µg/mL"}, {"measurement": "MIC", "setting": "[3]", "value": 0.24, "unit": "µg/mL"}, {"measurement": "MIC", "setting": "[4]", "value": 0.9, "unit": "µg/mL"}, {"measurement": "MIC", "setting": "[5]", "value": 0.9, "unit": "µg/mL"}, {"measurement": "MIC", "setting": "[6]", "value": 1.92, "unit": "µg/mL"}, {"measurement": "MIC", "setting": "[7]", "value": 0.3, "unit": "µg/mL"}, {"measurement": "MIC", "setting": "[8]", "value": 0.24, "unit": "µg/mL"}, {"measurement": "MIC", "setting": "[9]", "value": 0.9, "unit": "µg/mL"}, {"measurement": "MIC", "setting": "[10]", "value": 0.12, "unit": "µg/mL"}, {"measurement": "MIC", "setting": "[11]", "value": 0.03, "unit": "µg/mL"}, {"measurement": "MIC", "setting": "[12]", "value": 0.12, "unit": "µg/mL"}, {"measurement": "MIC", "setting": "[13]", "value": 0.96, "unit": "µg/mL"}, {"measurement": "MIC", "setting": "[14]", "value": 0.48, "unit": "µg/mL"}, {"measurement": "MIC", "setting": "[15]", "value": 0.9, "unit": "µg/mL"}, {"measurement": "MIC", "setting": "[16]", "value": 0.9, "unit": "µg/mL"}, {"measurement": "MIC", "setting": "[17]", "value": 3.84, "unit": "µg/mL"}, {"measurement": "MIC", "setting": "[18]", "value": 0.48, "unit": "µg/mL"}, {"measurement": "MIC", "setting": "[19]", "value": 0.48, "unit": "µg/mL"}, {"measurement": "MIC", "setting": "[20]", "value": 0.12, "unit": "µg/mL"}, {"measurement": "MIC", "setting": "[21]", "value": 0.9, "unit": "µg/mL"}, {"measurement": "MIC", "setting": "[22]", "value": 0.48, "unit": "µg/mL"}]}]}
